Laboratory results published in ChEMBL document CHEMBL1158546, “Discovery of novel and potent leukotriene B4 receptor antagonists. Part 1” (J Med Chem, 2010).
Activity calls are given as the source filed them. No cut-off for these calls is given here.

Key:
[1] = test system: Rattus norvegicus; test: Hepatotoxicity in po dosed rat assessed as increase in total bilirubin level treated for 14 days measured; format: toxicity, organism-based; conditions: in vivo, 336 h
[2] = target: Cytochrome P450 2C19 (Homo sapiens, UniProt P33261); test: Inhibition of CYP2C19 fluorescence method; format: ADME
Chain of Cytochrome P450 2C19 (P33261 whole entry): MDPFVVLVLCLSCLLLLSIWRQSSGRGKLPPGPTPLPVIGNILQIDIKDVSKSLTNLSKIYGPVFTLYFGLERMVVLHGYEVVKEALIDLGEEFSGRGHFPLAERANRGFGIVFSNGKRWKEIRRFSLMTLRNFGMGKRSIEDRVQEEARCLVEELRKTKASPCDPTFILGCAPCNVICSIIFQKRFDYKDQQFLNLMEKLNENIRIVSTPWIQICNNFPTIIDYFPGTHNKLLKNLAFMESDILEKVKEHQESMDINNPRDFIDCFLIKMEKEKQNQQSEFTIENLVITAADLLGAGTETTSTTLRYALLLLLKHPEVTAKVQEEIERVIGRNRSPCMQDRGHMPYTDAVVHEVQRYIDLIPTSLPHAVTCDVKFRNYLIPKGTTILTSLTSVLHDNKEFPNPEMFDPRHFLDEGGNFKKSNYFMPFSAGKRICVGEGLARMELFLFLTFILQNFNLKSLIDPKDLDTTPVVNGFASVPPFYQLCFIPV
In short: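 Cytochrome P450 high-throughput panel (1A2, 2D6, 2C9, 2C19, 3A4) using fluorogenic substrates; IC50 reported.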

[3] = Cmax in Sprague-Dawley rat at 10 mg/kg, po; format: ADME, organism-based; set-up: dose 10 mg/kg, route oral; conditions: in vivo
In short: (§1)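 Rat single-dose PK, n = 3, with oral dosing at 10 mg/kg and intravenous dosing at 2.5 or 5 mg/kg.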

[4] = target: T1, Leukotriene B4 receptor 1 (Homo sapiens, UniProt Q15722); test: Antagonist activity at BLT1 receptor expressed in human HL60 cells assessed as inhibition of LTB4-stimulated calcium flux after 30 mins; format: functional, cell-based, HL-60; conditions: read-out: IC50
T1 sequence (Q15722 whole entry): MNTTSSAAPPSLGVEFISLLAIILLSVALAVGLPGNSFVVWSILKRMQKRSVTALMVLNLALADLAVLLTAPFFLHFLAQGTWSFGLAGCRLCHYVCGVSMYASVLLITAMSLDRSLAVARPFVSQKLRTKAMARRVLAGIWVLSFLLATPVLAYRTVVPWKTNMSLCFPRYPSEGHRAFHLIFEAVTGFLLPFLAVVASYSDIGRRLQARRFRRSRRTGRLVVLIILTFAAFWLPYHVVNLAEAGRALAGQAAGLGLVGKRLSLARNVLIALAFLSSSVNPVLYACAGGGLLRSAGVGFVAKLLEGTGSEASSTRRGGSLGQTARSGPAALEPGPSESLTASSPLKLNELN
In short: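 HL-60 cells grown in RPMI-1640 with 20% FBS were plated at 2.0 × 10^5 cells/ml with 1 μM retinoic acid. They were dye-loaded in HBSS/20 mM HEPES/5 mM probenecid (0.05% BSA in the replacement buffer) for 1 h at 37 C. Compound (5 × 10^-11 to 3 × 10^-6 M final) was added for 30 min at room temperature, then 0.5 μM LTB4. Fluorescence was read every 1.5 s for 100 s and peak increase scored as % inhibition versus DMSO control.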

[5] = target: Cytochrome P450 3A4 (Homo sapiens, UniProt P08684); test: Inhibition of CYP3A4 fluorescence method; format: ADME
Chain of Cytochrome P450 3A4 (P08684 whole entry): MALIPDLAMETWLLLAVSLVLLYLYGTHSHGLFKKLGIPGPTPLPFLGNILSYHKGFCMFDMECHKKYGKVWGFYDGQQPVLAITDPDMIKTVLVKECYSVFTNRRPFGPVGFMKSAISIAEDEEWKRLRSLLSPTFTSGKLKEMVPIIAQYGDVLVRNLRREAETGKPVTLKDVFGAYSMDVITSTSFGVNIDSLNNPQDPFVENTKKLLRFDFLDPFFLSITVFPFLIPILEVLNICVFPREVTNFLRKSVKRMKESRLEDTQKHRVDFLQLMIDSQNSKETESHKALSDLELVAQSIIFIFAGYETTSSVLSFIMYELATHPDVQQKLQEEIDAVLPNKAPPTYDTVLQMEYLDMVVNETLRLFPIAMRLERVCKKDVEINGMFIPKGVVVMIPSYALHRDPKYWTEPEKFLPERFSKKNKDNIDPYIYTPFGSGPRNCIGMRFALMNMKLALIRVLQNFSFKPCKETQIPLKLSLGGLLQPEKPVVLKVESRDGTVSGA
In short: (§2)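 High-throughput CYP panel covering 1A2, 2D6, 2C9, 2C19 and 3A4, using fluorogenic substrates. IC50 was determined in μM.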

[6] = Oral bioavailability in Sprague-Dawley rat at 10 mg/kg, po; format: ADME, organism-based; conditions: in vivo; in short: as §1
[7] = target: T2, Leukotriene B4 receptor 2 (Homo sapiens, UniProt Q9NPC1); test: Antagonist activity at FLAG-tagged human BLT2 receptor expressed in HEK293 cells assessed as inhibition of LTB4-stimulated calcium mobilization preincubated for 10 mins before LTB4 challenge; format: functional, cell-based
T2 sequence (Q9NPC1 whole entry): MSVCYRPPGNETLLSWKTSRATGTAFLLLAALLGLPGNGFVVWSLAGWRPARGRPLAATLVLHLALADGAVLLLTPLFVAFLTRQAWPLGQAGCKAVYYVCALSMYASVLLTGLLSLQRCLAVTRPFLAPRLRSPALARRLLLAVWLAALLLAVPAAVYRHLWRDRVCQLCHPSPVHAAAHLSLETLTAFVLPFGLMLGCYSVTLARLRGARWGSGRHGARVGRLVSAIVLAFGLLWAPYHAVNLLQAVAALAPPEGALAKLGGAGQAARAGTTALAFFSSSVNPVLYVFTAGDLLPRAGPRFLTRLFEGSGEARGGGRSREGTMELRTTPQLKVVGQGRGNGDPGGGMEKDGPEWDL

[8] = test system: Rattus norvegicus; test: Toxicity in rat assessed as effect on food consumption at 400 mg/kg, po qd treated for 14 days; format: organism-based; set-up: dose 400 mg/kg, route oral; conditions: in vivo, 336 h
In short: (§3)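 Male Han-Wistar rats (200-230 g), n = 4 per group, were given 40 or 400 (mg/kg)/day orally for 14 days in 2% Klucel LF/0.1% Tween-80 versus vehicle. Body weight was recorded at pretreatment and on days 1, 8 and 14, and food intake weekly. Clinical chemistry was sampled on day 5 and at necropsy. Organs were formalin-fixed and H&E stained. Data are given as mean ± SD and analysed by Bartlett's test.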

[9] = test system: Rattus norvegicus; test: Toxicity in rat assessed as effect on body weight at 400 mg/kg, po qd treated for 14 days; format: organism-based; set-up: dose 400 mg/kg, route oral; conditions: in vivo, 336 h; in short: as §3
[10] = Half life in Sprague-Dawley rat at 10 mg/kg, po; format: ADME, organism-based; set-up: dose 10 mg/kg, route oral; conditions: in vivo; in short: as §1
[11] = test system: Rattus norvegicus; test: Toxicity in rat assessed as aspartate aminotransferase level at 400 mg/kg, po qd treated for 14 days; format: organism-based; set-up: dose 400 mg/kg, route oral; conditions: in vivo, 336 h; in short: as §3
[12] = test system: Rattus norvegicus; test: Hepatotoxicity in rat assessed as increase in ALT level at 40 mg/kg, po qd after 15 days; format: toxicity, organism-based; set-up: dose 40 mg/kg, route oral; conditions: in vivo, 360 h; in short: as §3
[13] = test system: Cavia porcellus; test: Antiinflammatory activity against LTB4-evoked eosinophilic pulmonary inflammation in Hartley guinea pig at 10 mg/kg, po after 1 hr treated before LTB4 challenge; format: functional, organism-based; set-up: dose 10 mg/kg
In short: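 Male Hartley guinea pigs (250-350 g) were dosed orally with 10 mg/kg in 2% Klucel LF/0.1% Tween-80. One hour later they were exposed to 10 μg/mL LTB4 aerosol for 20 min. BAL (3 × 5 mL HBSS) was done 2 h after challenge under pentobarbital. Cells were counted, and differentials of at least 300 cells were taken on Wright-stained cytospins. Analysis by two-way ANOVA/Bonferroni; 4-20 animals per group.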

[14] = Tmax in Sprague-Dawley rat at 10 mg/kg, po; format: ADME, organism-based; set-up: dose 10 mg/kg, route oral; conditions: in vivo; in short: as §1
[15] = test system: Rattus norvegicus; test: Hepatotoxicity in rat assessed as increase in ALT level at 400 mg/kg, po qd treated for 14 days measured after 5 days relative to control; conditions: in vivo, 120 h
[16] = target: Cytochrome P450 2D6 (Homo sapiens, UniProt P10635); test: Inhibition of CYP2D6 fluorescence method; format: ADME; in short: as §2
Chain of Cytochrome P450 2D6 (P10635 whole entry): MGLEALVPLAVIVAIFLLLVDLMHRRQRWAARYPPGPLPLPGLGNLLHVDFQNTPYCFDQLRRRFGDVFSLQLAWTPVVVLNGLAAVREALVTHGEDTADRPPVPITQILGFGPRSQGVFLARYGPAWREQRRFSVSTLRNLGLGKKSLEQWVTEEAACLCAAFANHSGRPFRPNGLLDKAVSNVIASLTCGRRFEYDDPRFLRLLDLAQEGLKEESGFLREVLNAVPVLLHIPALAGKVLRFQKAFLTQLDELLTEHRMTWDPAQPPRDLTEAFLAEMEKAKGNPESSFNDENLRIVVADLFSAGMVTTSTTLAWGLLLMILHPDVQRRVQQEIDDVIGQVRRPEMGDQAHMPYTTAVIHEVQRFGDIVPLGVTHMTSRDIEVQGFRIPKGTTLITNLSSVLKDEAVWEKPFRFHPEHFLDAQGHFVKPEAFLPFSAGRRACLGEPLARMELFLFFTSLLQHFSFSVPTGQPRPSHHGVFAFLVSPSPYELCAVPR

[17] = test system: Rattus norvegicus; test: Toxicity in rat assessed as aspartate aminotransferase level at 40 mg/kg, po qd treated for 14 days; format: organism-based; set-up: dose 40 mg/kg, route oral; conditions: in vivo, 336 h; in short: as §3
[18] = test system: Rattus norvegicus; test: Hepatotoxicity in rat assessed as increase in ALT level at 400 mg/kg, po qd treated after 15 days; format: toxicity, organism-based; set-up: dose 400 mg/kg, route oral; conditions: in vivo, 360 h; in short: as §3
[19] = test system: Neutrophil; test: Inhibition of LTB4-stimulated human neutrophils migration after 30 mins by using CyQuant GR fluorescent dye; format: functional, cell-based; conditions: Homo sapiens, Neutrophil, 0.5 h; read-out: IC50
In short: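 Human blood neutrophils (95-97% pure, isolated over Lympholyte-poly) at 5 × 10^6 cells/mL were preincubated with compound (3 × 10^-12 to 1 × 10^-6 M final) for 30 min at 37 C. Migration toward 100 ng/mL LTB4 across a polycarbonate membrane ran 90 min at 37 C. Migrated cells were lysed with CyQuant GR and read at 480/520 nm. IC50 was taken from a sigmoidal fit of % inhibition.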

[20] = test system: Rattus norvegicus; test: Hepatotoxicity in rat assessed as increase in ALT level at 400 mg/kg, po qd treated after 5 days; format: toxicity, organism-based; set-up: dose 400 mg/kg, route oral; conditions: in vivo, 120 h; in short: as §3
[21] = target: T1, Leukotriene B4 receptor 1; test: Antagonist activity at FLAG-tagged human BLT1 receptor expressed in HEK293 cells assessed as inhibition of LTB4-stimulated calcium mobilization preincubated for 10 mins before LTB4 challenge; format: functional, cell-based
[22] = target: Cytochrome P450 2C9 (Homo sapiens, UniProt P11712); test: Inhibition of CYP2C9 fluorescence method; format: ADME
Chain of Cytochrome P450 2C9 (P11712 whole entry): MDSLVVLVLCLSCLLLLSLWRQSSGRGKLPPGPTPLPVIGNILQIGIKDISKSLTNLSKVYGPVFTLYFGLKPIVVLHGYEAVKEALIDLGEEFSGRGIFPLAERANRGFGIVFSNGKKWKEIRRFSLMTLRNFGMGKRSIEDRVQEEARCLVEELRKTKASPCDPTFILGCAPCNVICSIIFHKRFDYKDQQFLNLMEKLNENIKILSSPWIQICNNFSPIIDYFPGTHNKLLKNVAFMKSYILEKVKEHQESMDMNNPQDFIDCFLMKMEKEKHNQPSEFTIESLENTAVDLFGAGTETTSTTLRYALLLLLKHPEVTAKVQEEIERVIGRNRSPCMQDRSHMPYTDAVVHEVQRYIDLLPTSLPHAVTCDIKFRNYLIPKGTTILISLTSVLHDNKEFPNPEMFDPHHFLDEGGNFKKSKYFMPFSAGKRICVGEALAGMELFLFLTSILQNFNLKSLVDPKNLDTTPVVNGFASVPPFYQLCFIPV

[23] = Volume of distribution at steady state in Sprague-Dawley rat at 5 mg/kg, iv; format: ADME, organism-based; set-up: dose 5 mg/kg, route intravenous; conditions: in vivo, read-out: Vdss; in short: as §1
[24] = test system: Rattus norvegicus; test: Toxicity in rat assessed as alkaline phosphatase level at 400 mg/kg, po qd treated for 14 days; format: organism-based; set-up: dose 400 mg/kg, route oral; conditions: in vivo, 336 h; in short: as §3
[25] = Clearance in Sprague-Dawley rat at 5 mg/kg, iv; format: ADME, organism-based; set-up: dose 5 mg/kg, route intravenous; conditions: in vivo; in short: as §1
[26] = test system: Rattus norvegicus; test: Hepatotoxicity in rat assessed as increase in ALT level at 40 mg/kg, po qd after 5 days; format: toxicity, organism-based; set-up: dose 40 mg/kg, route oral; conditions: in vivo, 120 h; in short: as §3
[27] = Half life in Sprague-Dawley rat at 5 mg/kg, iv; format: ADME, organism-based; set-up: dose 5 mg/kg, route intravenous; conditions: in vivo; in short: as §1
[28] = test system: Rattus norvegicus; test: Toxicity in rat assessed as alkaline phosphatase level at 40 mg/kg, po qd treated for 14 days; format: organism-based; set-up: dose 40 mg/kg, route oral; conditions: in vivo, 336 h; in short: as §3

Row | IC50 [2] | Cmax [3] | IC50 [4] | IC50 [5] | bioavailability [6] | IC50 [7] | half-life [10] | Tmax [14] | IC50 [16] | IC50 [19] | Compound | Activity [1] | Activity [8] | Activity [9] | Activity [11] | Activity [12] | Activity [13] | Activity [15] | Activity [17] | Activity [18] | Activity [20] | other results
1 | > 7500 nM | 2.25 µM | 1.19 nM | > 7500 nM | 88% | 194 nM | 3.1 h | 5 h | > 7500 nM | 3.68 nM | O=C(O)CCCOc1cccc(CCCCCCOc2cc(-c3cccc(F)c3)cc(-c3ccc4c(c3)OCO4)c2)c1CCC(=O)O | Toxic | Non-toxic | Non-toxic | Non-toxic | 35 IU/L | Active | 53% | Non-toxic | 121 IU/L | 69 IU/L | IC50 [21]: 129 nM; IC50 [22]: > 25000 nM; Vd [23]: 0.98 L/kg; Activity [24]: Non-toxic; clearance [25]: 11.6 mL/min/kg; Activity [26]: 40 IU/L; half-life [27]: 2.4 h; Activity [28]: Non-toxic
2 | > 7500 nM | 6.21 µM | 0.44 nM | > 7500 nM | 70% | 164 nM | 2.7 h | 3 h | > 7500 nM | 0.1 nM | O=C(O)CCCOc1cccc(CCCCCCOc2cc(-c3ccsc3)cc(-c3ccc4c(c3)OCO4)c2)c1CCC(=O)O | Toxic | Non-toxic | Non-toxic | Non-toxic | 38 IU/L | Active | 29% | Non-toxic | 125 IU/L | 58 IU/L | IC50 [21]: 114 nM; IC50 [22]: 3900 nM; Vd [23]: 0.22 L/kg; Activity [24]: Non-toxic; clearance [25]: 5.47 mL/min/kg; Activity [26]: 40 IU/L; half-life [27]: 2.1 h; Activity [28]: Non-toxic
